Screening results (PubChem)
This is a sample that favours compounds with a hit; in the whole collection about 7.6% have one here.
M1 agonist = activates the M1 muscarinic receptor; CHO-M1 cells, Fluo-4 calcium fluorescence, agonist mode; hits give high values; B-score at 10 µM; hit rate 3% among 64,000;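 active = fluorescence rise, raw or as B-score row- and column-corrected plate score, outside the 99.7% band of its plate's samples, either direction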
M1 antag = M1 muscarinic receptor (rat) antagonism; P08482; CHO-M1 cells, Fluo-4 calcium, ACh EC80 antagonist mode; hits give low values; B-score at 10 µM; hit rate 3.4% among 64,000; AID 628;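 active = calcium fluorescence response, raw or row-and-column corrected B-score, differing from the plate sample mean either way at a set confidence level, mostly lower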
HEK293 NFkB inh = inhibitors of the PMA/ionomycin-induced NF-kB reporter in HEK293 cells; HEK-293 NF-kB luciferase reporter, luminescence; inhibition, % at 3 µM; hit rate 0.21% among 62,000;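 active = inhibition above the mean of all tested compounds plus 3 SD, cut at about 40% in these data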;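 note: 0% = stimulated DMSO wells and 100% = 10 µM reference inhibitor 5653914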
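Reagent: PMA plus ionomycin mix as NF-kB-activating stimulus. Assay system: NF-kB luciferase reporter HEK-293 cells. Technique: luminescence from luciferase substrate reagent. Incubation: 1 h compound pre-incubation, 16 h PMA/ionomycin at 37 °C. Benchmarks: DMSO only as uninhibited control, 10 µM reference inhibitor as full inhibition. Repeats: tested once.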
Jurkat tox 60K = reduces viability or proliferation of Jurkat cells; Jurkat E6.1 viability, ATP luminescence, 48 h; hit rate 1.2% among 56,000; inhibition, % at 4 µM; AID 463;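 active = inhibition above the mean inhibition of all tested compounds plus 3 SD, cut at about 28% in these data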
D1 mod = allosteric modulators of human D1 dopamine receptor | HEK293 D1, CRE-luciferase, dopamine EC30 potentiation; actives deviate in either direction | B-score at 10 µM | hit rate 5.9% among 58,000 | P21728 | AID 641;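 active = luminescence count or its row- and column-corrected plate score outside the 99.7% band of the plate's sample wells, on either side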
Target sequence (P21728 whole entry, looked up): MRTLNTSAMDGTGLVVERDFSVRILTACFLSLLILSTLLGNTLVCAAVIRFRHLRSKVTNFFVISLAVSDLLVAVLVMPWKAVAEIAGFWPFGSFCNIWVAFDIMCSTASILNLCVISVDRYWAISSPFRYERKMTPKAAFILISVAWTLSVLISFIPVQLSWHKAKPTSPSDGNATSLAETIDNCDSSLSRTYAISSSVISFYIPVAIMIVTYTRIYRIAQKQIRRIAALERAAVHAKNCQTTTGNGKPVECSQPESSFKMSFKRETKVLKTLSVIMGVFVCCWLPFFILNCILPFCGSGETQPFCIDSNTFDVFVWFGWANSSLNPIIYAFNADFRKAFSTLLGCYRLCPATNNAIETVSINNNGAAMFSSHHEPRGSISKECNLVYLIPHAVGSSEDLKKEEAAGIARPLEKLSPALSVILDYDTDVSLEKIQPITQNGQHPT
DAT uptake mod = modulates human dopamine transporter uptake under cocaine; Q01959; LLC-PK1 hDAT cells, [14C]-dopamine uptake with cocaine IC80; actives deviate in either direction; B-score at 10 µM; hit rate 1.3% among 110,000; AID 449768;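 active = Z score or B-score, a plate-position-corrected score, falls beyond the plate's 99.7% confidence bounds, in either direction; inactive = both scores lie inside the 99.7% bounds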;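 note: scored against the spread of the other compound wells on the same plate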
Numbers without * were called inactive; x = no result shown.

SMILES | M1 agonist | M1 antag | HEK293 NFkB inh | Jurkat tox 60K | D1 mod | DAT uptake mod
N#C/C=C1/NC(=O)c2ccccc2S1 | 0.379 | -0.736 | 2.8 | -2.7 | 1.22 | -0.953
Cc1ccc(CSc2nc3ccncc3n2CC(=O)Nc2cc(C)cc(C)c2)cc1 | x | x | x | x | x | 0.0058
OCCN1CCN(c2nc(-c3ccccc3)c3cc(Cl)ccc3n2)CC1 | 0.0229 | -0.798 | 16.6 | 2.6 | 0.59 | 0.659
CCCC[C@@H]1CNC(=S)N1CCC12CC3CC(CC(C3)C1)C2 | x | x | x | x | x | -1.37
CCCc1cc2c(=O)c(-c3ccc4c(c3)OCCO4)coc2cc1OC(=O)c1ccco1 | x | x | x | x | x | -0.604
O=C(NC1CC1)c1ccc(-c2nc3ccccc3s2)s1 | 1.04 | 0.276 | -28.0 | 3.4 | -6* | 0.0172
COc1ccc(OC)c(NC(=O)CSc2nnc(CCCO)n2-c2ccccc2)c1 | 0.685 | 0.833 | 11.9 | -4.9 | -0.737 | 2.91*
Brc1ccc(C2=Nn3c(nnc3-c3n[nH]c4c3CCC4)SC2)cc1 | 0.0152 | -1.24 | 32.2 | 78.9* | 0.742 | -0.824
CC(=O)Nc1ccc(S(=O)(=O)Nc2nc(C)cc(-n3nc(C)cc3C)n2)cc1 | 0.962 | 0.0219 | 1.4 | 1.7 | -0.0134 | -0.444
Cc1nn(-c2ccc(Cl)cc2)c2sc(C(=O)N3CCN(C(=O)c4ccco4)CC3)cc12 | 2.76* | 0.207 | 1.0 | x | 0.652 | x
CCNc1nc(N2CCCCC2)nc(-n2nnc(C(=O)OCC)c2C)n1 | 0.311 | 0.0119 | 11.9 | 5.6 | 4.13 | 2.78*
CCC(C)(C)n1nnnc1C(c1cc2cc(OC)c(OC)cc2[nH]c1=O)N1CCc2ccccc21 (stereo not drawn) | -0.188 | -2.34 | 10.9 | 2.3 | -0.0365 | 1.08
CCC(C)(C)NC(=O)C(c1ccc(C)cc1)N(CC1CCCO1)C(=O)CNC(=O)c1cccs1 (stereo not drawn) | x | x | x | x | x | 0.312
CCOC(=O)N1CCc2c(sc(NC(C)=O)c2C(N)=O)C1 | -0.673 | -0.519 | 19.1 | 12.4 | -0.641 | -0.595
COc1ccc(-c2csc(Cc3nnc4n3CCCCC4)n2)cc1 | 0.839 | 2.3* | 4.8 | 4.0 | 1.43 | 1.39
CCn1c(SCC(=O)N2CCCc3ccccc32)nc2c(c1=O)SC(C)C2 (stereo not drawn) | 0.444 | 3.25* | 4.3 | 8.6 | x | 0.29
CCC/C(O)=C1\C(=O)CC(C)(C)CC1=Nc1ccc(OC)cc1OC | 2.15 | -0.361 | 21.2 | 86.5* | 1.11 | -0.276
O=C(NC1CCCCCCC1)c1ccc2c(c1)OCO2 | 0.483 | -0.208 | -9.4 | 12.5 | -3.52* | 0.194
Cc1ccc(C(=O)N2CCN(c3ccccc3)CC2)cc1C | -0.394 | 0.41 | 7.0 | 3.9 | x | 0.944
COc1ccc(OCc2cccc(C(=O)O)c2)cc1 | -0.0249 | 0.0916 | 94.2* | 12.3 | -10.7* | 0.722
CC(Sc1nc2c(c(=O)n(C)c(=O)n2C)n1Cc1cc2c(cc1Cl)OCO2)C(=O)O (stereo not drawn) | -0.64 | -0.223 | 7.3 | x | 0.616 | -0.601
CCN1C(=O)N/C(=C/c2ccc(Sc3ccc(C)cc3)o2)C1=O | x | x | x | x | x | -0.161
O=C(O)C1Nc2ccc(C(F)(F)F)cc2C2OCCC12 (stereo not drawn) | x | x | x | x | x | -0.31
COc1ccccc1NC(=O)Cn1cnc2sc(C(=O)NCc3ccco3)c(C)c2c1=O | -0.056 | 0.388 | 25.8 | x | -0.207 | 1.89*
Cc1ccccc1OCC(O)Cn1c(=N)n(CCN2CCOCC2)c2ccccc21 (stereo not drawn) | -0.516 | -0.486 | 17.1 | x | -4.85* | 0.48
SMILES | M1 agonist | M1 antag | HEK293 NFkB inh | Jurkat tox 60K | D1 mod | DAT uptake mod
Nc1nc2ccc(Oc3ccccc3)cc2s1 | 2.11 | -0.0263 | -9.5 | 21.2 | -4.54* | -0.844
Cn1cnc2c(sc3nc(N4CCOCC4)c4c(c32)CC(C)(C)OC4)c1=O | 0.218 | -1.38 | 8.7 | -0.9 | 3.55* | x
CC(C)Cc1nc(N2CCN(C(=O)Cc3ccccc3)CC2)c(C#N)c2c1COC(C)(C)C2 | -0.417 | -0.0773 | x | x | x | x
CCN(CC)C(=O)c1sc2nc(-c3cccs3)cc(-c3cccs3)c2c1N | 14.6* | -0.179 | x | x | 0.00672 | x
CCOc1ccc(C(=O)Nc2cccc(C)n2)cc1 | -0.131 | 0.0445 | -22.5 | 15.5 | -6.46* | 1.78
COc1ccc(C(=O)c2c[nH]c3ccccc23)cc1 | 0.931 | 0.00176 | x | x | -2.18* | 0.33
O=C(Nc1ccc(Cl)cc1)c1ccncc1 | -0.0213 | -0.331 | x | x | -0.542 | 0.632
Cc1cccnc1NC(=O)CCCN1C(=O)c2ccccc2C1=O | 0.0134 | 1.53 | -0.2 | 6.1 | 0.0746 | 0.25
